{"source": "ChEMBL document CHEMBL4376814", "about": "“Novel cyclin-dependent kinase 9 (CDK9) inhibitor with suppression of cancer stemness activity against non-small-cell lung cancer” (Eur J Med Chem, 2019)", "key": {"NCI-H1299 [1]": {"test_system": "NCI-H1299", "test": "Antitumour activity against human H1299 cells xenografted in Balb/c mouse assessed as reduction in Oct4 level at 20 to 80 mg/kg, po administered for 3 weeks by […] based light microscopic analysis", "assay_type": "functional, organism-based", "how_it_was_run": "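Tumours came from the H1299 oral-dosing xenograft run for 3 weeks. Formalin-fixed, paraffin-embedded 5-µm sections were deparaffinized and rehydrated. Primary antibodies (CDK9, cyclin T1, p-Rb Ser780, RNAPII CTD Ser5, Oct4) used at 1:100 overnight at 4 °C. Biotinylated secondary for 1 h at room temperature, then ABC-peroxidase/DAB, hematoxylin counterstain and light microscopy.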"}, "[2]": {"biological_target": "Tau-tubulin kinase 2 (Homo sapiens) (UniProt Q6IQ55)", "test": "Inhibition of recombinant human TTBK2 (1 to 331 residues) at 1 uM using casein as substrate measured after 40 mins in presence of [gamma33P]ATP by scintillation counting method relative to control"}, "A549": {"test_system": "A549", "test": "Induction of apoptosis in human A549 cells assessed as viable cells at 0.25 uM after 48 hrs by AnnexinV-FITC/PI staining-based flow cytometric analysis (reference value: 88.8%)", "assay_type": "functional", "conditions": "A549, 48 h, read-out: Activity"}, "[3]": {"biological_target": "Aurora kinase C (Homo sapiens) (UniProt Q9UQB9)", "test": "Inhibition of recombinant human AURKC (35 to end residues) at 1 uM using AKRRRLSSLRA as substrate measured after 40 mins in presence of [gamma33P]ATP by scintillation counting method relative to control"}, "[4]": {"test_system": "Hepatocyte growth factor receptor (Homo sapiens), P08581 [D1228H]", "sequence (P08581 whole entry D1228H)": "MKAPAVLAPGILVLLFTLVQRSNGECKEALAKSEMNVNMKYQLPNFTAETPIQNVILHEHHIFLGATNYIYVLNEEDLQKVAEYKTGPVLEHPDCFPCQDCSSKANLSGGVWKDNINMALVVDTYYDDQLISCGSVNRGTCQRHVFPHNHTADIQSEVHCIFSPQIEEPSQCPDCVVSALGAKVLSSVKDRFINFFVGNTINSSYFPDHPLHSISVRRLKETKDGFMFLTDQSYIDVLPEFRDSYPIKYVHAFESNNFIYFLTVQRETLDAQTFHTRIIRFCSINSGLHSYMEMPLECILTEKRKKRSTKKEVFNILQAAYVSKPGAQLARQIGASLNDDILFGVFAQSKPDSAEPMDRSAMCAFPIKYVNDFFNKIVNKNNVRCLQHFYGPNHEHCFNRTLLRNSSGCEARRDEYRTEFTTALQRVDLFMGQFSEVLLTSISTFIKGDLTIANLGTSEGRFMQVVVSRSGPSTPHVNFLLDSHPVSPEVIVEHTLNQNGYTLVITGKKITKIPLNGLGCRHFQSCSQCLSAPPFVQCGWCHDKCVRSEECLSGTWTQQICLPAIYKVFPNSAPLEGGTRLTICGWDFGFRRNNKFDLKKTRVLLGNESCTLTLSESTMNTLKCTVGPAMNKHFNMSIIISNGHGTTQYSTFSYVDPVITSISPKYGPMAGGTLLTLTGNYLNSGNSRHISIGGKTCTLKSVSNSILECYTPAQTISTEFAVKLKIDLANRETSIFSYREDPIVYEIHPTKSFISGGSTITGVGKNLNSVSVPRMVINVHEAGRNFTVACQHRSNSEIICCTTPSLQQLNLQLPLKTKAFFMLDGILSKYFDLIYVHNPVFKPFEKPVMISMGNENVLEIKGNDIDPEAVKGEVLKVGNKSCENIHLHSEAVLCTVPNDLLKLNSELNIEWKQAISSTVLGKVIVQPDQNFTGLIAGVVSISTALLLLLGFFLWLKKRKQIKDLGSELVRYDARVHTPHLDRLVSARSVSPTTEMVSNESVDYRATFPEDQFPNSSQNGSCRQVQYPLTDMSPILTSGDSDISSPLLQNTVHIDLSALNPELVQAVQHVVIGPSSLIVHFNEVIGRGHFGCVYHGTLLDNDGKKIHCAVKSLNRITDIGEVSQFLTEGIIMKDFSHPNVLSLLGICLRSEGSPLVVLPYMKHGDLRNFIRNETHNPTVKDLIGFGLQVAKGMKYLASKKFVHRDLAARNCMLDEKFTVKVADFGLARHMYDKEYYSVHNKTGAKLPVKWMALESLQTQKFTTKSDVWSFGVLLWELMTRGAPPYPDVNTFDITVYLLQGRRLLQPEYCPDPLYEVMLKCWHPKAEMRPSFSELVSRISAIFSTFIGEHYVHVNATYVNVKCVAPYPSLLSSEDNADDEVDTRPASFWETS", "test": "Inhibition of recombinant human MET A1209G/V1290L/D1246H mutant (974 to end residues) at 1 uM using KKKGQEEEYVFIE as substrate measured after 40 mins in presence of [gamma33P]ATP by scintillation counting method relative to control"}, "[5]": {"biological_target": "Serine/threonine-protein kinase WNK2 (Homo sapiens) (UniProt Q9Y3S1)", "sequence (Q9Y3S1 whole entry, the tested form may be a part)": "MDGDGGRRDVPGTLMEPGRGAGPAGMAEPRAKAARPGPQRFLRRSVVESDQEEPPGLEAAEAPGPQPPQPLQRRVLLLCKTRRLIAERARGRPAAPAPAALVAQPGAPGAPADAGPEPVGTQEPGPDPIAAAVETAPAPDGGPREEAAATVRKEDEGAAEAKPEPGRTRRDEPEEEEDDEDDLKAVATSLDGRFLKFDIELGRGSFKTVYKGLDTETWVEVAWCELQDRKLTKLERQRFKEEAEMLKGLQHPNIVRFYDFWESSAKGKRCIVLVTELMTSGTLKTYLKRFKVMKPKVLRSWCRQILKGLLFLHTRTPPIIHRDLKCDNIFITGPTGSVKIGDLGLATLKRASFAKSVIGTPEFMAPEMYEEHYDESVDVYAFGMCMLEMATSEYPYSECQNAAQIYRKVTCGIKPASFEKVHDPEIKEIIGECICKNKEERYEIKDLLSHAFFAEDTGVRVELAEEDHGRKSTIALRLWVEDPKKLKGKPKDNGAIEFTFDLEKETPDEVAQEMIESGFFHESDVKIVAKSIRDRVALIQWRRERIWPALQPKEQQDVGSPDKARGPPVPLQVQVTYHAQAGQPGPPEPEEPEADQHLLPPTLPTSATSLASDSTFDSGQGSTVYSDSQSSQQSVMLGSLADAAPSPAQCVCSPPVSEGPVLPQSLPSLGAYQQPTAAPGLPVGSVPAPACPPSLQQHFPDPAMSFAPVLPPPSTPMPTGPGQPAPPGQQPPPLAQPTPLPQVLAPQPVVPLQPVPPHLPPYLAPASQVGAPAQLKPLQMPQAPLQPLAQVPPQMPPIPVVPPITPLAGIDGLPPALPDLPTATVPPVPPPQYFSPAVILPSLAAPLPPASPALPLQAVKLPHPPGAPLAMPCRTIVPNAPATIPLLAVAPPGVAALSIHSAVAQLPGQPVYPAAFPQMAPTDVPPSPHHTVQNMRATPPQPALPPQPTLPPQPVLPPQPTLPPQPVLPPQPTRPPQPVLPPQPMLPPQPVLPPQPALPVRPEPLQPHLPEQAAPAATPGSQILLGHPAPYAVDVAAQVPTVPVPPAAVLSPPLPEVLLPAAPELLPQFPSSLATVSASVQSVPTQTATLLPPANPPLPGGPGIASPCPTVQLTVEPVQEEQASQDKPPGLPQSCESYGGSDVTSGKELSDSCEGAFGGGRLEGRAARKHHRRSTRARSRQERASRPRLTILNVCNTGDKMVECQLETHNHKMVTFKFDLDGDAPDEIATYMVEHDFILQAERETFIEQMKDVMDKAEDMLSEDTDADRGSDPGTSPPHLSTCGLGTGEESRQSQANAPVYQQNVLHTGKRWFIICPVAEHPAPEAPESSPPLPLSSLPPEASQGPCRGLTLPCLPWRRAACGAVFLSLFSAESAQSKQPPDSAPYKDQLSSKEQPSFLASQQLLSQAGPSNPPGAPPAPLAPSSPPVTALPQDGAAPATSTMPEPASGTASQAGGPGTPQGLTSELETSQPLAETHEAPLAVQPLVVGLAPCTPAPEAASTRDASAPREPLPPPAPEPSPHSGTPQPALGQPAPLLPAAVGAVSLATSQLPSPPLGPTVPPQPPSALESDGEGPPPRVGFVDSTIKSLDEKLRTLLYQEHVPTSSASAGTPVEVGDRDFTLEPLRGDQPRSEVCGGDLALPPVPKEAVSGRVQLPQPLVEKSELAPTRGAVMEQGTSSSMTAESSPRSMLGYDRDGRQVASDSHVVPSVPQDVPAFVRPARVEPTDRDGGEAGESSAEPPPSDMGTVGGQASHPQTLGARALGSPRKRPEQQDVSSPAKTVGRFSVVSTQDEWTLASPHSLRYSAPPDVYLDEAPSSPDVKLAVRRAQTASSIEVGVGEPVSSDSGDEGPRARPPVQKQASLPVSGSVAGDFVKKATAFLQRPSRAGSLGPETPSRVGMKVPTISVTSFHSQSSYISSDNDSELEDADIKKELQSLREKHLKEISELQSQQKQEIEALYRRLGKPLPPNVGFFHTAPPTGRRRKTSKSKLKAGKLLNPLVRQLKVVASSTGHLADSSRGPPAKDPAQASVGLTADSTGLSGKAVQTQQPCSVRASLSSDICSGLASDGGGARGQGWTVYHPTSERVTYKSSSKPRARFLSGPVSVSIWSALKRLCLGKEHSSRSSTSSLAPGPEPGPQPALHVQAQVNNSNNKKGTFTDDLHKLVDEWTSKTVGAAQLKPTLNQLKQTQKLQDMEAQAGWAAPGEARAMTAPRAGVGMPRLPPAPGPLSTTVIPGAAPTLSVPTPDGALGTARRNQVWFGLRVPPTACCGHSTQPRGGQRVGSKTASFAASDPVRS", "test": "Inhibition of recombinant human WNK2 (166 to 489 residues) at 1 uM using MBP as substrate measured after 40 mins in presence of [gamma33P]ATP by scintillation counting method relative to control"}, "[6]": {"biological_target": "Tyrosine-protein kinase Fgr (Homo sapiens) (UniProt P09769)", "sequence (P09769 2-529 limits assumed)": "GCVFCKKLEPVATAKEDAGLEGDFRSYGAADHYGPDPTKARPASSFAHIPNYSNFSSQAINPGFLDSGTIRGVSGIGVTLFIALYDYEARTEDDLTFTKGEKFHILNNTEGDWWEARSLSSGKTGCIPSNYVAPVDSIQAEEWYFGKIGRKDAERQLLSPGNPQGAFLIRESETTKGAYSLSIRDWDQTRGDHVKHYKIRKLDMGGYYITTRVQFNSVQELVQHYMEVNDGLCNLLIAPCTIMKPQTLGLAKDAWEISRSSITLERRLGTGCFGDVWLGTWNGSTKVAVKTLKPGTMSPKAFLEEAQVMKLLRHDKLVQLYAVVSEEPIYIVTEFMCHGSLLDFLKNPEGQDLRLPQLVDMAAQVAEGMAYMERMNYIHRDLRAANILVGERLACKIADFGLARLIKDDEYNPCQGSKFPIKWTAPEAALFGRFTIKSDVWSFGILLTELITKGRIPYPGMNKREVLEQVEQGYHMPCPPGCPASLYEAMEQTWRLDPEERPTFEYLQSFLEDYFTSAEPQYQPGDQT", "test": "Inhibition of recombinant human FGR (2 to end residues) at 1 uM using poly(Glu, Tyr) 4:1 as substrate measured after 40 mins in presence of [gamma33P]ATP by scintillation counting method relative to control"}, "[7]": {"biological_target": "Calcium/calmodulin-dependent protein kinase type IV (Homo sapiens) (UniProt Q16566)", "test": "Inhibition of recombinant full-length human CaMK4 at 1 uM using calmodulin as substrate measured after 40 mins in presence of [gamma33P]ATP by scintillation counting method relative to control"}, "[8]": {"biological_target": "Serine/threonine-protein kinase D2 (Homo sapiens) (UniProt Q9BZL6)", "test": "Inhibition of recombinant full-length human PKD2 at 1 uM using KKLNRTLSVA as substrate measured after 40 mins in presence of [gamma33P]ATP by scintillation counting method relative to control"}, "[9]": {"biological_target": "Mitogen-activated protein kinase kinase kinase 11 (Homo sapiens) (UniProt Q16584)", "sequence (Q16584 whole entry, looked up)": "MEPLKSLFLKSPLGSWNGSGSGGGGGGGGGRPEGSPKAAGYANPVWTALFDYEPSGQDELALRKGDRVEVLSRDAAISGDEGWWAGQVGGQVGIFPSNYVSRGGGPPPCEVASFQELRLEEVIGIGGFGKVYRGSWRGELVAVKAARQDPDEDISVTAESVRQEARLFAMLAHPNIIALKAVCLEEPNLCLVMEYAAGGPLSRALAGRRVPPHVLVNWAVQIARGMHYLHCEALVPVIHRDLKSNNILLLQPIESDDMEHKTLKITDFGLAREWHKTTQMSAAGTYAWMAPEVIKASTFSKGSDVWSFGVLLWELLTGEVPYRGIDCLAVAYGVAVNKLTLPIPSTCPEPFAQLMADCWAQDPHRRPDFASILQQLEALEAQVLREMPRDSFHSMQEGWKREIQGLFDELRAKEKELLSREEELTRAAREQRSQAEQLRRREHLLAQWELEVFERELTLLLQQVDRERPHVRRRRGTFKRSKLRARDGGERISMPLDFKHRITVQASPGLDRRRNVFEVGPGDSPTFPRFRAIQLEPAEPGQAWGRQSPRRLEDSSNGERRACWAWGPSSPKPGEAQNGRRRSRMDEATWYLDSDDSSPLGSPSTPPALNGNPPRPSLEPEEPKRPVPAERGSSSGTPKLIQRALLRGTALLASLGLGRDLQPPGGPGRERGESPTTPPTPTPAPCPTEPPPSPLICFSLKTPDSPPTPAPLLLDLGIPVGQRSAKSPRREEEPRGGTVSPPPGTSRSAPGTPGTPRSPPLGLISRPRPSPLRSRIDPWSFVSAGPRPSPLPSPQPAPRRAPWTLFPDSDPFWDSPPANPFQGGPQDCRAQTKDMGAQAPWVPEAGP", "test": "Inhibition of human MLK3 at 1 uM by radiometric method relative to control", "how_it_was_run": "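Percent inhibition of kinase activity at a single compound concentration, measured by the outsourced Eurofins KinaseProfiler panel. Values are the mean of two independent experiments.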"}, "[10]": {"biological_target": "Calcium/calmodulin-dependent protein kinase type 1B (Homo sapiens) (UniProt Q6P2M8)", "test": "Inhibition of full-length recombinant human CaMK1 beta at 1 uM using KKLRRTLSFAEPG as substrate measured after 40 mins in presence of [gamma33P]ATP by scintillation counting method relative to control", "how_it_was_run": "(§1)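 Single-point inhibition at 1 µM was measured in the Eurofins KinaseProfiler panel. Values are the mean of two independent experiments.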"}, "[11]": {"biological_target": "CDC7/Cyclin B1 (Homo sapiens) (UniProt P14635+O00311)", "test": "Inhibition of recombinant full-length human CDC7/cyclinB1 at 1 uM using Histone H1 as substrate measured after 120 mins in presence of [gamma33P]ATP by scintillation counting method relative to control", "assay_type": "protein-complex assay"}, "[12]": {"biological_target": "Casein kinase II subunit alpha' (Homo sapiens) (UniProt P19784)", "test": "Inhibition of full length recombinant human CK2alpha2 at 1 uM using RRRDDDSDDD as substrate measured after 40 mins in presence of [gamma33P]ATP by scintillation counting method relative to control"}, "NCI-H1299 [13]": {"test_system": "NCI-H1299", "test": "Induction of apoptosis in human H1299 cells assessed as early apoptotic cells at 1 uM after 48 hrs by AnnexinV-FITC/PI staining-based flow cytometric analysis (reference value: 0.248%)", "assay_type": "functional"}, "NCI-H1299 [14]": {"test_system": "NCI-H1299", "test": "Antitumour activity against human H1299 cells xenografted in Balb/c mouse assessed as tumour weight at 80 mg/kg, po after 21 days by digital caliper method (reference value: 2.17 g)", "assay_type": "functional", "how_it_was_run": "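Female nude mice, 6-8 weeks old, injected subcutaneously with 1×10^6 H1299 cells (100 µL of a 1×10^7/mL suspension in serum-free medium). At 100-120 mm3, randomized into groups of 5. Dosed orally each day for 21 days with drug dissolved in DMSO, or with vehicle. Caliper measurements and body weight taken every other day. Volume = short²×long×0.5. Growth inhibition based on change in volume relative to vehicle. Tumours weighed at the end.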"}, "[15]": {"biological_target": "Activin receptor type-1B (Homo sapiens) (UniProt P36896)", "test": "Inhibition of recombinant human ALK4 (150 to end residues) at 1 uM using casein as substrate measured after 40 mins in presence of [gamma33P]ATP by scintillation counting method relative to control"}, "[16]": {"biological_target": "Tyrosine-protein kinase Fyn (Homo sapiens) (UniProt P06241)", "test": "Inhibition of recombinant full-length human Fyn at 1 uM using KVEKIGEGTYGVVYK as substrate measured after 40 mins in presence of [gamma33P]ATP by scintillation counting method relative to control"}, "NCI-H1299 [17]": {"test_system": "NCI-H1299", "test": "Antiproliferative activity against human H1299 cells assessed as inhibition of cell viability at 10 uM after 72 hrs by CCK-8 assay relative to control", "assay_type": "functional", "conditions": "NCI-H1299, 72 h", "how_it_was_run": "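Single-concentration viability screen using CCK-8. Cells were seeded at 3000/well and treated for 72 h. A450 read after 1-4 h with reagent. Percent inhibition calculated against untreated control and blank wells as (Ac−As)/(Ac−Ab)×100%.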"}, "[18]": {"biological_target": "Ephrin type-A receptor 5 (Homo sapiens) (UniProt P54756)", "test": "Inhibition of recombinant human EphA5 (655 to 956 residues) at 1 uM using poly(Glu, Tyr) 4:1 as substrate measured after 40 mins in presence of [gamma33P]ATP by scintillation counting method relative to control"}, "Homo sapiens": {"organism": "Homo sapiens", "test": "Inhibition of recombinant human MAPKAPK2 A399G mutant (46 to end residues) at 1 uM using KKLNRTLSVA as substrate measured after 40 mins in presence of [gamma33P]ATP by scintillation counting method relative to control", "how_it_was_run": "as §1"}}, "note": "Calls of active or inactive are those of the source. The rule behind the calls is not given here.", "data": [{"molecule": "CN(C)C(=O)c1cc2cnc(Nc3ccc(NC(=O)CCCCCCCN=C=S)cc3)nc2n1C1CCCC1", "values": [{"measurement": "Activity", "setting": "NCI-H1299 [1]", "value": "Active"}, {"measurement": "inhibition", "setting": "[2]", "value": -5, "unit": "%"}, {"measurement": "viability at 0.25 µM", "setting": "A549", "value": 77.9, "unit": "%"}, {"measurement": "inhibition", "setting": "[3]", "value": 72, "unit": "%"}, {"measurement": "inhibition", "setting": "[4]", "value": 74, "unit": "%"}, {"measurement": "inhibition", "setting": "[5]", "value": 4, "unit": "%"}, {"measurement": "inhibition", "setting": "[6]", "value": 66, "unit": "%"}, {"measurement": "inhibition", "setting": "[7]", "value": -4, "unit": "%"}, {"measurement": "inhibition", "setting": "[8]", "value": -6, "unit": "%"}, {"measurement": "inhibition", "setting": "[9]", "value": 90, "unit": "%"}, {"measurement": "inhibition", "setting": "[10]", "value": 11, "unit": "%"}, {"measurement": "inhibition", "setting": "[11]", "value": 75, "unit": "%"}, {"measurement": "inhibition", "setting": "[12]", "value": -4, "unit": "%"}, {"measurement": "Activity", "setting": "NCI-H1299 [13]", "value": 2.28, "unit": "%"}, {"measurement": "Activity", "setting": "NCI-H1299 [14]", "value": 0.18, "unit": "g"}, {"measurement": "inhibition", "setting": "[15]", "value": 3, "unit": "%"}, {"measurement": "inhibition", "setting": "[16]", "value": 2, "unit": "%"}, {"measurement": "inhibition at 10 µM", "setting": "NCI-H1299 [17]", "value": 98.7, "unit": "%"}, {"measurement": "inhibition", "setting": "[18]", "value": 6, "unit": "%"}, {"measurement": "inhibition", "setting": "Homo sapiens", "value": 1, "unit": "%"}]}]}
